Measurements published in PMC4841444 (Lipids, 2015).

How the values were obtained:
recombinant HIV-1-RT = recombinant HIV-1-RT (Human immunodeficiency virus type 1 group M subtype B, UniProt P03366); assay: Reverse Transcriptase Colorimetric Assay; format: biochemical
[1] = Cytotoxicity against PBMC; format: cell-based; conditions: human, peripheral blood mononuclear cells (PBMC)
Procedure, shortened: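 PBMCs from healthy volunteers, grown in IL-2-supplemented medium, seeded at 20,000 cells/well and exposed to fatty acids at 5–500 µM final. Incubation 3 days at 37 °C in humidified 5% CO2. Viability read by MTT.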

HIV-1 RT = conditions: read-out: IC50 against HIV-1 RT; non-competitive inhibitor; cited from earlier work

CCCCCCCCCCCCCCCCCCCC#CCCCC(=O)O [1a, 5-Pentacosynoic acid]
IC50 (recombinant HIV-1-RT): 24 ± 1 µM | IC50 at 3 days [1]: > 500 µM

CCCCCCCCCCCCCCCC#CCCCCCCCC(=O)O [1b, 9-Pentacosynoic acid]
IC50 at 3 days [1]: > 500 µM

CCCCCCCCCCCCCCCCCCCCCCC#CC(=O)O [2-Pentacosynoic acid]
IC50 (recombinant HIV-1-RT): 566 ± 1 µM

CCCCCCCCCCCCCCCCCCC/C=C\CCCC(=O)O [2a, (5Z)-5-Pentacosenoic acid]
IC50 (recombinant HIV-1-RT): 38 ± 1 µM | IC50 at 3 days [1]: > 500 µM

CCCCCCCCCCCCCCC/C=C\CCCCCCCC(=O)O [2b, (9Z)-9-Pentacosenoic acid]
IC50 (recombinant HIV-1-RT): 54 ± 1 µM | IC50 at 3 days [1]: > 500 µM

CCCCCCCCCCC#CCCCCC(=O)O [6-Heptadecynoic acid]
IC50 (recombinant HIV-1-RT): > 1000 µM

CCCCCCCCCCCCCC#CCCCCC(=O)O [6-Icosynoic acid]
IC50 (recombinant HIV-1-RT): > 1000 µM

CCCCCCCC/C=C\CCCCCCCCCCCCCC(=O)O [Nervonic acid, cis-15-tetracosenoic acid]
IC50 (recombinant HIV-1-RT): 12 ± 1 µM | IC50 at 3 days [1]: > 500 µM | IC50 (HIV-1 RT): 4.8 µM

CCCCCCCCCCCCCCCC(=O)O [Palmitic acid]
IC50 (recombinant HIV-1-RT): > 1000 µM

CCCCCCCCCCCCCCCCCCCCCCCCC(=O)O [Pentacosanoic acid]
inhibition of the HIV-1 RT enzyme (in words) (recombinant HIV-1-RT; recombinant HIV-1 RT, colorimetric assay): does not inhibit HIV-1 RT at all
